The record followed here is ChEMBL document CHEMBL1127834, “Naphthalenic lignan lactones as selective, nonredox 5-lipoxygenase inhibitors. Synthesis and biological activity of (methoxyalkyl)thiazole and methoxytetrahydropyran hybrids” (J Med Chem, 1994).

Molecules are shown by their SMILES.

For series [1], the target named is T1, Polyunsaturated fatty acid 5-lipoxygenase (Homo sapiens, UniProt P09917).
T1 sequence (P09917 whole entry): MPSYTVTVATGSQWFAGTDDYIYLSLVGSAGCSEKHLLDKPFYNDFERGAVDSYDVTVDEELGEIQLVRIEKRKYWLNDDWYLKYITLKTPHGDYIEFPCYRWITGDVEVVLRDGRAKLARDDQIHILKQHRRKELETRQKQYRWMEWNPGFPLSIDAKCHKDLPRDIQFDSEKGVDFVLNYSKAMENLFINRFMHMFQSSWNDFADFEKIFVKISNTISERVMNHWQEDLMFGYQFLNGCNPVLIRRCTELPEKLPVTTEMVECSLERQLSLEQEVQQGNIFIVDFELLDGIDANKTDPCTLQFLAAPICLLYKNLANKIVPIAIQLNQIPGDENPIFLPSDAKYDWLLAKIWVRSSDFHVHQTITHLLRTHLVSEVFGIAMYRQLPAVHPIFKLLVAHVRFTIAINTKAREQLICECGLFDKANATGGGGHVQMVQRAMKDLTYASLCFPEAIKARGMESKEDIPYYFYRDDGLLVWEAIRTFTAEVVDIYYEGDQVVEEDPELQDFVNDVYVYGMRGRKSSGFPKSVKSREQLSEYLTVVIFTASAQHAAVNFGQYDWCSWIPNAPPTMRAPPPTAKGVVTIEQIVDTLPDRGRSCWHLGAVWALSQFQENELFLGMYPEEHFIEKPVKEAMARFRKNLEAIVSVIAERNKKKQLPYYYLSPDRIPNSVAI
The series is described as follows: In vitro potency against human 5-Lipoxygenase. In outline:
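Soluble cell-free fraction of Sf9 cells expressing recombinant human 5-LO (10 μg protein/mL). Conjugated diene formation followed at A234. Inhibitors added from 500-fold DMSO stocks.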

For series [2], the species on record is Homo sapiens. The series is described as follows: In vitro inhibition of LTB4 formation in human peripheral blood polymorphonuclear leukocytes (HPMN). It is filed as functional.
The species entered for series [3] is Homo sapiens. The series is described as follows: In vitro inhibition of LTB4 formation in human whole blood(HWB). It is filed as functional.
The species named for series [4] is Rattus norvegicus. As to the kind of experiment: Dose-dependent inhibition of LTB4 by the compound after 2 hr of oral pretreatment in rat pleural. It is filed as functional.
For the next series, the system named is Monkey. The series is described as follows: Inhibition of antigen-induced bronchoconstriction in allergic squirrel monkeys at 0.3 mg/kg. It is filed as functional. The note with it: in Saimiri. In outline: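 Allergic squirrel monkeys dosed orally at 0.3 mg/kg 4 h before aerosol challenge with Ascaris antigen. Read-outs were the increase in airway resistance (RL) and the decrease in dynamic compliance (Cdyn).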

The species named for series [5] is Rattus norvegicus. The series is described as follows: Dose-dependent inhibition of LTB4 by the compound after 3h of oral pretreatment in rat pleural. The class given is functional.
A short description of series [6]: Cmax value of compound was determined after 1 hr. It is filed as ADME, organism-based. Particulars: in vivo. In outline:
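Male Sprague-Dawley rats (2), starved overnight, dosed orally at 50 mg/kg as a solution in 0.5% methocel. Jugular vein blood sampled at 0, 0.5, 1, 2, 4, 6 and 8 h. Plasma proteins precipitated with an equal volume of acetonitrile. Supernatant analysed by reversed-phase HPLC for the lactone.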

With `CCC(OC)(c1cccc(OCc2ccc3c(-c4ccccc4)c4c(cc3c2)C(=O)OC4)c1)c1nccs1` (configuration not stated), the IC50 (usually the concentration at which inhibition is half-maximal) in series [1] was 0.05 µM; in the series listed under Homo sapiens [2] it was 0.0022 µM; in the series filed under Homo sapiens [3] it was 0.7 µM.
For `COC1(c2cccc(OCc3ccc4ccccc4c3)c2)CCOCC1` the same measures were 0.01 µM, 0.0012 µM and 0.06 µM.
The compound `CC(C)(C)Sc1c(CC(C)(C)C(=O)O)n(Cc2ccc(Cl)cc2)c2ccc(OCc3ccc4ccccc4n3)cc12` [QUIFLAPON] showed an IC50 in series [1] of 5 µM. The ED50 (as a rule, the dose at which the effect has come halfway, by size or by number of responders) in the series listed under Rattus norvegicus [4] is 0.5 mg/kg.
On to `COC1(c2cccc(COc3ccc4c(-c5ccccc5)c(CO)c(C(=O)[O-])cc4c3)c2)CCOCC1.[Na+]`, for which the inhibition in vivo – broadly, the share of the control response that was lost under treatment – at 0.3 mg/kg in the series with Monkey is 95%. In addition, in the series listed under Rattus norvegicus [5], the ED50 came to 0.6 mg/kg.
For the compound `CCC(OC)(c1cccc(COc2ccc3c(-c4ccccc4)c4c(cc3c2)C(=O)OC4)c1)c1nccs1` (configuration not stated), the IC50 in series [1] was 0.16 µM; in the series filed under Homo sapiens [2], 0.0048 µM; in the series filed under Homo sapiens [3], 1.4 µM.
As to `CCC(OC)(c1cccc(OCc2ccc3ccccc3c2)c1)c1nccs1` (configuration not stated) [ZM-211965], the IC50 came out at 0.0044 µM in the series listed under Homo sapiens [2] and 0.7 µM in the series filed under Homo sapiens [3].
In the case of `CC(c1cc2ccccc2s1)N(O)C(N)=O` (configuration not stated) [ZILEUTON], in the series listed under Homo sapiens [3], the midpoint of inhibition, the IC50, lay at 2 µM.
For the compound `COC1(c2cccc(COc3ccc4ccccc4c3)c2)CCOCC1`, the figures for the IC50 (in series [1]; in the series listed under Homo sapiens [2]; in the series filed under Homo sapiens [3]) were 1 µM, 0.055 µM and 1.5 µM, respectively.
Consider `COC1(c2cccc(COc3ccc4c(-c5ccccc5)c5c(cc4c3)C(=O)OC5)c2)CCOCC1`, for which the Cmax (commonly the maximum level reached in the sampled fluid or tissue) in series [6] amounted to 4 µM. The half-inhibitory concentration (IC50) amounted to 0.0015 µM in the series listed under Homo sapiens [2] and 0.05 µM in the series listed under Homo sapiens [3].
For `CCC(OC)(c1cccc(COc2ccc3ccccc3c2)c1)c1nccs1` (configuration not stated), the IC50 is 0.011 µM in the series filed under Homo sapiens [2] and above 3 µM in the series listed under Homo sapiens [3].
In the case of `COC1(c2cccc(OCc3ccc4c(-c5ccccc5)c5c(cc4c3)C(=O)OC5)c2)CCOCC1`, the 50% inhibitory concentration (IC50) in series [1] was found to be 0.02 µM; in the series filed under Homo sapiens [2], 0.0009 µM; in the series filed under Homo sapiens [3], 0.05 µM.
